Holding throughout (type): functional, organism-based
Assay [1] relates to Saccharomyces cerevisiae. The assay can be described thus: Decrease in ARG5,6 mRNA level in Saccharomyces cerevisiae BY4741 at 1 mg/ml by Northern blot analysis relative to control. The gist of the method: (§1)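 BY4741 inoculated from a saturated culture (30 °C, YPD) into minimal medium with leucine, methionine, uracil and histidine. Treatments were added at inoculation: 15 µM PALO in 50 mM potassium phosphate pH 6.8, buffer alone (untreated), 1 mg/mL L-arginine, or both. Cells grown at 30 °C and harvested at mid-log (OD600 0.4–0.6). mRNA measured by quantitative northern blot, normalized to SCR1; mean of three replicates.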

Assay [2] has as its system Saccharomyces cerevisiae. The assay can be described thus: Decrease in CPA1 mRNA level in Saccharomyces cerevisiae BY4741 at 1 mg/ml by Northern blot analysis relative to control. A digest of the protocol:
as §1

In assay [3] the test system is Saccharomyces cerevisiae. The assay can be described thus: Decrease in TRP5 mRNA level in Saccharomyces cerevisiae BY4741 at 1 mg/ml by Northern blot analysis relative to control. A digest of the protocol:
as §1

Assay [4] concerns Saccharomyces cerevisiae. Description: Decrease in TAP-tagged ARG5,6 protein level in Saccharomyces cerevisiae YSC1178-7500224 at 1 mg/ml by Western blotting analysis relative to control. A digest of the protocol: (§2)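 TAP-tagged strains (BY4741 background, untagged BY4741 as control) were grown from a saturated culture in supplemented minimal medium. At inoculation they received 15 µM PALO in 50 mM potassium phosphate pH 6.8, buffer alone, 1 mg/mL L-arginine, or both. Cells grown at 30 °C and harvested at OD600 0.4–0.6. Extracts were western blotted with anti-TAP antibody, with Coomassie-stained duplicate gels as loading controls. Band intensity was quantified.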
(Immunoblotting shows a protein as a band on a membrane.)

Assay [5] concerns Saccharomyces cerevisiae. Description: Decrease in TAP-tagged CPA1 protein level in Saccharomyces cerevisiae YSC1178-7502950 at 1 mg/ml by Western blotting analysis relative to control. A digest of the protocol: as §2
In assay [6] the test system is Saccharomyces cerevisiae. Description: Decrease in TAP-tagged TRP5 protein level in Saccharomyces cerevisiae YSC1178-7500415 at 1 mg/ml by Western blotting analysis relative to control. A digest of the protocol:
as §2

Assay [7] has as its system Saccharomyces cerevisiae. Description: Increase in ARG5,6 mRNA level in Saccharomyces cerevisiae BY4741 at 15 uM by Northern blot analysis relative to control. The gist of the method:
as §1

Assay [8] relates to Saccharomyces cerevisiae. Description: Increase in CPA1 mRNA level in Saccharomyces cerevisiae BY4741 at 15 uM by Northern blot analysis relative to control. A digest of the protocol:
as §1

Assay [9] has as its system Saccharomyces cerevisiae. Description: Increase in TRP5 mRNA level in Saccharomyces cerevisiae BY4741 at 15 uM by Northern blot analysis relative to control. The gist of the method: as §1
For assay [10], the system named is Saccharomyces cerevisiae. Description: Decrease in ARG5,6 mRNA level in Saccharomyces cerevisiae BY4741 at 15 uM by Northern blot analysis in presence of arginine relative to control. A digest of the protocol:
as §1

Assay [11] has as its system Saccharomyces cerevisiae. Description: Decrease in CPA1 mRNA level in Saccharomyces cerevisiae BY4741 at 15 uM by Northern blot analysis in presence of arginine relative to control. A digest of the protocol: as §1
The subject of assay [12] is Saccharomyces cerevisiae. Description: Decrease in TRP5 mRNA level in Saccharomyces cerevisiae BY4741 at 15 uM by Northern blot analysis in presence of arginine relative to control. A digest of the protocol:
as §1

For assay [13], the system named is Saccharomyces cerevisiae. The assay can be described thus: Increase in TAP-tagged ARG5,6 protein level in Saccharomyces cerevisiae YSC1178-7500224 at 15 uM by Western blotting analysis relative to control. The gist of the method:
as §2

The test system of assay [14] is Saccharomyces cerevisiae. The assay can be described thus: Increase in TAP-tagged CPA1 protein level in Saccharomyces cerevisiae YSC1178-7502950 at 15 uM by Western blotting analysis relative to control. The gist of the method: as §2
Assay [15] has as its system Saccharomyces cerevisiae. The assay can be described thus: Increase in TAP-tagged TRP5 protein level in Saccharomyces cerevisiae YSC1178-7500415 at 15 uM by Western blotting analysis relative to control. The gist of the method:
as §2

The test system of assay [16] is Saccharomyces cerevisiae. Description: Decrease in TAP-tagged ARG5,6 protein level in Saccharomyces cerevisiae YSC1178-7500224 at 15 uM by Western blotting analysis in presence of arginine relative to control. The gist of the method: as §2
For assay [17], the system named is Saccharomyces cerevisiae. The assay can be described thus: Decrease in TAP-tagged CPA1 protein level in Saccharomyces cerevisiae YSC1178-7502950 at 15 uM by Western blotting analysis in presence of arginine relative to control. A digest of the protocol: as §2
The test system of assay [18] is Saccharomyces cerevisiae. The assay can be described thus: Decrease in TAP-tagged TRP5 protein level in Saccharomyces cerevisiae YSC1178-7500415 at 15 uM by Western blotting analysis in presence of arginine relative to control. The gist of the method: as §2
Assay [19] relates to Saccharomyces cerevisiae. The assay can be described thus: Effect on growth rate in Saccharomyces cerevisiae BY4741. A digest of the protocol:
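Growth followed at 30 °C in nitrogen-limiting medium: 2% dextrose, 1 mM ammonium sulfate, 100 µM potassium phosphate pH 6.8, and 10 µg/mL each of leucine, methionine, uracil and histidine.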

Calls of active or inactive are those of the source. The rule behind the calls is not given here.

For `N=C(N)NCCC[C@H](N)C(=O)O`, the outcome in the assay on Saccharomyces cerevisiae [1], in the assay with Saccharomyces cerevisiae [2], in the assay with Saccharomyces cerevisiae [4] and in the assay on Saccharomyces cerevisiae [5] was Active. Further, the outcome in the assay on Saccharomyces cerevisiae [3] and in the assay on Saccharomyces cerevisiae [6] was inactive.
Turning to `N[C@@H](CCCNC(=O)CP(=O)(O)O)C(=O)O`, the outcome with Saccharomyces cerevisiae [7], in the assay on Saccharomyces cerevisiae [8], in the assay on Saccharomyces cerevisiae [9], in the assay on Saccharomyces cerevisiae [12], with Saccharomyces cerevisiae [13] and with Saccharomyces cerevisiae [14] was inactive. In addition, the outcome with Saccharomyces cerevisiae [15], with Saccharomyces cerevisiae [18] and in the assay with Saccharomyces cerevisiae [19] was inactive. In addition, the outcome in the assay with Saccharomyces cerevisiae [10], in the assay with Saccharomyces cerevisiae [11], with Saccharomyces cerevisiae [16] and in the assay with Saccharomyces cerevisiae [17] was Active.

The values above are taken from ChEMBL document CHEMBL1759921, “N5-phosphonoacetyl-L-ornithine (PALO): a convenient synthesis and investigation of influence on regulation of amino acid biosynthetic genes in Saccharomyces cerevisiae” (Bioorg Med Chem Lett, 2011).
